Results: PMC7384521 (ACS chemical biology, 2020)

Legend:
SMARCA4(BD)-HiBiT = test: HiBiT CETSA of SMARCA4; type: cell-based; settings: for luminescence of SMARCA4(BD)-HiBiT: OCI/AML-2 cells, 37 °C
How it was run: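 SMARCA4 bromodomain (residues 1426-1531) fused to HiBiT, stably expressed in OCI/AML-2 cells (alpha-MEM, 20% FBS) by lentiviral spinoculation: 2,000 rpm, 1 h, room temperature, 8 μg/mL polybrene. Cells were drug-treated at 37 °C without heating. Raw luminescence was read after adding Nano-Glo HiBiT lytic detection reagent.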

full-length ENL-HiBiT = test: HiBiT CETSA melt curve of full-length ENL-HiBiT; type: cell-based; settings: HEK293T cells
ENL(YEATS)-HiBiT [1] = test: HiBiT CETSA; type: cell-based
ENL(YEATS)-HiBiT [2] = test: HiBiT CETSA performed on pre-lysed cells; settings: cells lysed first, then treated; 37 °C
AF9(YEATS)-HiBiT = test: ITDR at 37 °C of AF9; type: cell-based; settings: OCI/AML-2 cells, 1 hour
YEATS4/GAS41 = test: Biolayer interferometry, immobilized biotin-YEATS4; type: binding; settings: BLI
BRD4 bromodomain 1 (BD1) = test: HTRF histone-binding assay, BRD4 BD1 with tetra-acetyl H4
How it was run: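 BRD4 BD1 (purchased, 10 nM) with 13.3 nM tetra-acetylated H4. Buffer was 25 mM HEPES pH 7, 20 mM NaCl, 0.2% Pluronic F-127, 0.05% BSA; detection used 1 nM Eu-anti-His antibody plus 8.9 nM APC-streptavidin. Compound added by pin tool and incubated 2 h or more. Read at 337 nm excitation as the 665/620 nm emission ratio; percent inhibition relative to vehicle (maximum) and no-peptide (minimum) controls.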

ENL YEATS [3] = biological target: T1, ENL YEATS (Homo sapiens, UniProt Q03111); test: HTRF histone-binding assay, ENL YEATS with H3K27cr
T1 sequence (Q03111 1-148): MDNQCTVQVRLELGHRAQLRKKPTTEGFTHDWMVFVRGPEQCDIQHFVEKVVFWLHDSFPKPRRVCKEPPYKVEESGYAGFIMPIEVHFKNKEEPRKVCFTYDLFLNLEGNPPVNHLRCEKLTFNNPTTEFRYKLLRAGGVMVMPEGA
How it was run: (§1)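 HTRF in 25 mM HEPES pH 7, 20 mM NaCl, 0.2% Pluronic F-127, 0.05% BSA, with 1 nM Eu-anti-His antibody and 8.9 nM APC-streptavidin. ENL: recombinant His-tagged ENL YEATS(1-148), 5 nM, with 13.3 nM biotinylated H3(13-32)K27cr. AF9: purchased AF9 YEATS, 5 nM, with 100 nM of the same peptide. Compound pin-transferred, incubated ≥2 h; 337 nm excitation, 665/620 nm ratio; percent inhibition scaled to vehicle (max) and no-peptide (min) wells.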

endogenous ENL protein = test: Immunoblot-based CETSA on endogenous ENL; type: cell-based; settings: 80 μM, OCI/AML-2 cells, 1 hr
How it was run: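 CETSA on endogenous ENL followed a previously published protocol. Immunoblot detection used an anti-ENL rabbit monoclonal antibody (D9M4B) and an anti-GAPDH mouse monoclonal antibody (6C5).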

ENL YEATS [4] = biological target: T1, ENL YEATS; test: MALDI-TOF mass spectrometry for covalent adducts; settings: high-resolution MALDI-TOF
AF9 YEATS = biological target: T2, AF9 YEATS (Homo sapiens, UniProt P42568); test: HTRF histone-binding assay, AF9 YEATS with H3K27cr; settings: read-out: IC50, HTRF AF9 YEATS crotonyl-lysine recognition
T2 sequence (P42568 1-138 limits assumed): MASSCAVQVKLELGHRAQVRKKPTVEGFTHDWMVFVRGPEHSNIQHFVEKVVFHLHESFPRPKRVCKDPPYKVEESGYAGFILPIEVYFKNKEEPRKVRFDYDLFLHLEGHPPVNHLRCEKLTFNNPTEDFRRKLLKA
How it was run: as §1

Q: What does the source list for `O=C(/C=C/N1C[C@H]2C[C@@H]1CN2c1ccccn1)c1ccccc1O` [PFI-3]?
A: concentration required to elevate the luminescence from SMARCA4(BD)-HiBiT (SMARCA4(BD)-HiBiT; ITDR): 80 µM; luminescence of SMARCA4(BD)-HiBiT (SMARCA4(BD)-HiBiT): able to elevate luminescence

Q: `C[C@H]1CCCN1Cc1nc2cc(NC(=O)c3ccc4c(cnn4C)c3)ccc2[nH]1` [SGC-iMLLT] was tested. Which “luminescence of SMARCA4(BD)-HiBiT” value (SMARCA4(BD)-HiBiT) did it give?
A: no such effect

Q: And the “luminescence-based melt curve of full-length ENL-HiBiT” value (full-length ENL-HiBiT)?
A: did not affect

Q: And the “ITDR luminescence, wild-type ENL YEATS” value (ENL(YEATS)-HiBiT [1]; 37 °C, HEK293T cells, 1 hour)?
A: dose-responsive increases in luminescence

Q: And the “CETSA melt curve of ENL(YEATS)-HiBiT” value (ENL(YEATS)-HiBiT [1]; HEK293T cells, 1-hour treatment, luminescence normalized to 37 °C)?
A: rightward shift

Q: And the “luminescence of ENL(YEATS)-HiBiT in cell lysates” value (ENL(YEATS)-HiBiT [2])?
A: luminescence was increased

Q: What about the “ITDR luminescence, AF9(YEATS)-HiBiT” value (AF9(YEATS)-HiBiT) of the same compound?
A: dose-dependent increases in luminescence

Q: How did the “concentration required to reliably elevate ENL(YEATS)-HiBiT luminescence” value (ENL(YEATS)-HiBiT [1]; living cells, dose-response) turn out when `O=C(/C=C/c1ccc(-n2ccnc2)cc1)N1CCN(C(=O)c2ccco2)CC1` [sCGT990] was run?
A: 80 µM

Q: What about the “binding to YEATS4/GAS41” value (YEATS4/GAS41) of the same compound?
A: does not efficiently bind

Q: What about the “inhibition of BRD4 BD1 association with tetra-acetyl H4” value (BRD4 bromodomain 1 (BD1)) of the same compound?
A: does not inhibit

Q: And the “IC50, HTRF ENL YEATS association with H3K27cr” value (ENL YEATS [3])?
A: 19 µM

Q: What about the “stabilization of endogenous ENL by immunoblot-based CETSA” value (endogenous ENL protein) of the same compound?
A: weak, if any, stabilization

Q: What about the “covalent adducts with ENL YEATS” value (ENL YEATS [4]) of the same compound?
A: unable to identify covalent adducts

Q: What about the IC50 (AF9 YEATS) of the same compound?
A: 62 µM

Q: How did the “luminescence of ENL(YEATS)-HiBiT in cell lysates” value (ENL(YEATS)-HiBiT [2]) turn out when “crotonylated histone peptide: peptide substrate, H3K27cr, used to treat cell lysates” was run?
A: luminescence was increased
